Test results from ChEMBL document CHEMBL4190286, “Modulating the Serotonin Receptor Spectrum of Pulicatin Natural Products” (J Nat Prod, 2017).
Activity calls are given as the source filed them. No cut-off for these calls is given here.

Experiments:
[1] = biological target: T1, 5-hydroxytryptamine receptor 2B (Homo sapiens, UniProt P41595); assay: Antagonist activity at 5-HT2B receptor (unknown origin) by calcium release assay; format: functional
[2] = biological target: T2, 5-hydroxytryptamine receptor 5A (Homo sapiens, UniProt P47898); assay: Displacement of [3H]-LSD from human 5-HT5A receptor expressed in Flp-In CHO cells after 90 mins by microbeta scintillation counting analysis; format: cell-based
[3] = biological target: T3, 5-hydroxytryptamine receptor 1D (Homo sapiens, UniProt P28221); assay: Antagonist activity at 5-HT1D receptor (unknown origin) by Tango assay; format: functional
[4] = biological target: T4, 5-hydroxytryptamine receptor 1B (Homo sapiens, UniProt P28222); assay: Displacement of [3H]5-CT from human 5-HT1B receptor expressed in HEK cells after 90 mins by microbeta scintillation counting analysis; format: cell-based
[5] = biological target: T4, 5-hydroxytryptamine receptor 1B; assay: Antagonist activity at 5-HT1B receptor (unknown origin) by Tango assay; format: functional
[6] = biological target: 5-hydroxytryptamine receptor 4 (Homo sapiens, UniProt Q13639); assay: Antagonist activity at 5-HT4 receptor (unknown origin) by Tango assay; format: functional
[7] = biological target: T3, 5-hydroxytryptamine receptor 1D; assay: Displacement of [3H]5-CT from human 5-HT1D receptor expressed in HEKT cells after 90 mins by microbeta scintillation counting analysis; format: cell-based
[8] = biological target: T5, 5-hydroxytryptamine receptor 6 (Homo sapiens, UniProt P50406); assay: Displacement of [3H]-LSD from human 5-HT6 receptor expressed in HEK cells after 90 mins by microbeta scintillation counting analysis; format: cell-based
[9] = biological target: T1, 5-hydroxytryptamine receptor 2B; assay: Displacement of [3H]-LSD from human 5-HT2B receptor expressed in HEK cells after 90 mins by microbeta scintillation counting analysis; format: cell-based
[10] = biological target: T4, 5-hydroxytryptamine receptor 1B; assay: Partial agonist activity at 5-HT1B receptor (unknown origin) by Tango assay; format: functional
[11] = biological target: T6, 5-hydroxytryptamine receptor 2C (Homo sapiens, UniProt P28335); assay: Displacement of [3H]-Mesulergine from human 5-HT2C receptor expressed in HEKT cells after 90 mins by microbeta scintillation counting analysis; format: cell-based
T6 sequence (P28335 whole entry): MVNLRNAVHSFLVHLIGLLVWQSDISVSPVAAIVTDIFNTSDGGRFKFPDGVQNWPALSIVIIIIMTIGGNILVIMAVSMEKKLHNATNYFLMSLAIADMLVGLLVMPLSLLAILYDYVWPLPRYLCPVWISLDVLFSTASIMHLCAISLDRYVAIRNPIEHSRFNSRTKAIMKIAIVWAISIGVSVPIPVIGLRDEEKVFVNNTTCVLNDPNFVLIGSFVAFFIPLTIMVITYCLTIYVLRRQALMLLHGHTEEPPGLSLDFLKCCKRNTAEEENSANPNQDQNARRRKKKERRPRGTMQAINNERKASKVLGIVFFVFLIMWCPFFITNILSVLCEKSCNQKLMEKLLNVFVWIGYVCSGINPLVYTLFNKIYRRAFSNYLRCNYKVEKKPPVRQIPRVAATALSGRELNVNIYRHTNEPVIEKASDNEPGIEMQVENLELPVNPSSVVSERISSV

[12] = biological target: T7, 5-hydroxytryptamine receptor 1A (Homo sapiens, UniProt P08908); assay: Antagonist activity at 5-HT1A receptor (unknown origin) by Tango assay; format: functional
T7 sequence (P08908 whole entry): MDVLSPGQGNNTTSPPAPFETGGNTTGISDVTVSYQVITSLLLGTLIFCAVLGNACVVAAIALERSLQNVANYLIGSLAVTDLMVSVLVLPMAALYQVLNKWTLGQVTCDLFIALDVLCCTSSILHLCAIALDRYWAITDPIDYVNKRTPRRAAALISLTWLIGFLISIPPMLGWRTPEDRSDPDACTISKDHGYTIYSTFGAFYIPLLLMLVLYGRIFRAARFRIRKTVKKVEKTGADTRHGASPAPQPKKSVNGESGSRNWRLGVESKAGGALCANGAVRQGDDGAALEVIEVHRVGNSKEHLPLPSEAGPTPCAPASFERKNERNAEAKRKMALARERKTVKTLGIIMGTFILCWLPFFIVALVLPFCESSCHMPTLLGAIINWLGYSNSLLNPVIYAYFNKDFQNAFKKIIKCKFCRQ

[13] = biological target: T8, 5-hydroxytryptamine receptor 1E (Homo sapiens, UniProt P28566); assay: Displacement of [3H]5-HT from human 5-HT1E receptor expressed in HEK cells after 90 mins by microbeta scintillation counting analysis; format: cell-based
[14] = biological target: T9, 5-hydroxytryptamine receptor 2A (Homo sapiens, UniProt P28223); assay: Displacement of [3H]Ketanserin from 5-HT2A (unknown origin) receptor after 90 mins by microbeta scintillation counting analysis
[15] = biological target: T10, 5-hydroxytryptamine receptor 3A (Homo sapiens, UniProt P46098); assay: Displacement of [3H]-GR65630 from human 5-HT3 receptor expressed in HEKT cells after 90 mins by microbeta scintillation counting analysis; format: cell-based
T10 sequence (P46098 whole entry): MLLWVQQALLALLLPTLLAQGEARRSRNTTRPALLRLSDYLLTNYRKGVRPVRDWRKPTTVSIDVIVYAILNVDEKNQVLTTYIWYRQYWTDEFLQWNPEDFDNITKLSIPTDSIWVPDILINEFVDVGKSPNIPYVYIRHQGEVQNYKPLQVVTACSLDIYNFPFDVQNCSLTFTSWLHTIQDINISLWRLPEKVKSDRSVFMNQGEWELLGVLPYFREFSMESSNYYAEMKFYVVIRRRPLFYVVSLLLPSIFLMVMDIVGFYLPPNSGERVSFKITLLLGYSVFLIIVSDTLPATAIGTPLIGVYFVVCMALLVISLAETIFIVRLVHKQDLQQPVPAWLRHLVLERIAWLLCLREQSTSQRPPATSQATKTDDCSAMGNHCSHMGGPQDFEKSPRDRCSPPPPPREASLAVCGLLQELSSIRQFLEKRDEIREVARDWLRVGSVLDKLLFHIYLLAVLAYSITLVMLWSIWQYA

[16] = biological target: T11, 5-hydroxytryptamine receptor 7 (Homo sapiens, UniProt P34969); assay: Displacement of [3H]-LSD from human 5-HT7A receptor expressed in HEK cells after 90 mins by microbeta scintillation counting analysis; format: cell-based
[17] = biological target: T4, 5-hydroxytryptamine receptor 1B; assay: Agonist activity at 5-HT1B receptor (unknown origin) at 2 uM by Tango assay; format: functional
Mus musculus [18] = assay: Anticonvulsant activity in ip dosed CF1 mouse assessed as protection against 44 mA current-induced seizure after 15 mins by 6 Hz psychomotor test; format: functional; conditions: 0.25 h
In short: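 Mice received intraperitoneal doses of 10, 30 or 100 mg/kg. At 1/4, 1/2, 1, 2 and 4 h after dosing, four mice per time point were given 44 mA for 3 s through corneal electrodes to elicit a partial psychomotor seizure. The result is the number of mice protected over the number tested.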

[19] = biological target: T10, 5-hydroxytryptamine receptor 3A; assay: Binding affinity to 5-HT3 receptor (unknown origin) by radioligand binding assay
[20] = biological target: T6, 5-hydroxytryptamine receptor 2C; assay: Binding affinity to 5-HT2C receptor (unknown origin) by radioligand binding assay
[21] = biological target: T1, 5-hydroxytryptamine receptor 2B; assay: Agonist activity at 5-HT2B receptor (unknown origin) by calcium release assay; format: functional
[22] = biological target: T9, 5-hydroxytryptamine receptor 2A; assay: Binding affinity to 5-HT2A receptor (unknown origin) by radioligand binding assay
[23] = biological target: T1, 5-hydroxytryptamine receptor 2B; assay: Ratio of IC50 for antagonist activity at 5-HT2B receptor (unknown origin) by calcium release assay to Ki for displacement of [3H]-LSD from human 5-HT2B receptor expressed in baculovirus infected Sf9 cells; format: functional
[24] = biological target: T4, 5-hydroxytryptamine receptor 1B; assay: Displacement of [3H]-LSD from human 5-HT1B receptor expressed in baculovirus infected Sf9 cells
[25] = biological target: T2, 5-hydroxytryptamine receptor 5A; assay: Binding affinity to 5-HT5A receptor (unknown origin) by radioligand binding assay
[26] = biological target: T8, 5-hydroxytryptamine receptor 1E; assay: Binding affinity to 5-HT1E receptor (unknown origin) by radioligand binding assay
[27] = biological target: T11, 5-hydroxytryptamine receptor 7; assay: Binding affinity to 5-HT7A receptor (unknown origin) by radioligand binding assay
[28] = biological target: T3, 5-hydroxytryptamine receptor 1D; assay: Binding affinity to 5-HT1D receptor (unknown origin) by radioligand binding assay
[29] = biological target: T5, 5-hydroxytryptamine receptor 6; assay: Binding affinity to 5-HT6 receptor (unknown origin) by radioligand binding assay
Mus musculus [30] = assay: Anticonvulsant activity in ip dosed CF1 mouse assessed as protection against 44 mA current-induced seizure after 1 hr by 6 Hz psychomotor test; format: functional
In short: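 Mice received compound intraperitoneally at 10, 30 and 100 mg/kg. At 0.25, 0.5, 1, 2 and 4 h after dosing, four mice per time point were challenged with 32 or 44 mA for 3 s through corneal electrodes to elicit a partial psychomotor seizure. Data are the number of mice protected over the number tested at each time.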

T2 sequence (P47898 whole entry): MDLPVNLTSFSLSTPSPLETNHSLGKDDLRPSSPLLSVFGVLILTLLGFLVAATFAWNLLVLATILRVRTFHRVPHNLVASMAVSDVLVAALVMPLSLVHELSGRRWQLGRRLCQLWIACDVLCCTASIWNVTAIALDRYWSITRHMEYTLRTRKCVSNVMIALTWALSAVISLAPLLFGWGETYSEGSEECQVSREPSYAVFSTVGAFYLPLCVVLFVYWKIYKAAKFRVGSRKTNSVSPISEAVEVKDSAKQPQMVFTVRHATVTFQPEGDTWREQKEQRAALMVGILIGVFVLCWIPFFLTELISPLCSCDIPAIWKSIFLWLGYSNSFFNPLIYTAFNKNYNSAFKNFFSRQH
T1 sequence (P41595 whole entry): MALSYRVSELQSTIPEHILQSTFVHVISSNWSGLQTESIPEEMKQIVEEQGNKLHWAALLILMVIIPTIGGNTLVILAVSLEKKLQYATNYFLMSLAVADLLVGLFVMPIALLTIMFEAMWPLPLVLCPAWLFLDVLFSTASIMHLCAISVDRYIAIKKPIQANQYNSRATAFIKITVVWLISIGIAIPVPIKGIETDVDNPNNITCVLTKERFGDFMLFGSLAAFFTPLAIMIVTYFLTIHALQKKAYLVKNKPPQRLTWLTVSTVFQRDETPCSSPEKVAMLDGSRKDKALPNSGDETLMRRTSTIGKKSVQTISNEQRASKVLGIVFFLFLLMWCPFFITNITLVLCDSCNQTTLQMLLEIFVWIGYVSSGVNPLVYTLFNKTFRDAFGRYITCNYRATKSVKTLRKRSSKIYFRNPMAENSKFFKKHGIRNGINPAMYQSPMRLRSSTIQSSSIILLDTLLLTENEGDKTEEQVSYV
T4 sequence (P28222 whole entry): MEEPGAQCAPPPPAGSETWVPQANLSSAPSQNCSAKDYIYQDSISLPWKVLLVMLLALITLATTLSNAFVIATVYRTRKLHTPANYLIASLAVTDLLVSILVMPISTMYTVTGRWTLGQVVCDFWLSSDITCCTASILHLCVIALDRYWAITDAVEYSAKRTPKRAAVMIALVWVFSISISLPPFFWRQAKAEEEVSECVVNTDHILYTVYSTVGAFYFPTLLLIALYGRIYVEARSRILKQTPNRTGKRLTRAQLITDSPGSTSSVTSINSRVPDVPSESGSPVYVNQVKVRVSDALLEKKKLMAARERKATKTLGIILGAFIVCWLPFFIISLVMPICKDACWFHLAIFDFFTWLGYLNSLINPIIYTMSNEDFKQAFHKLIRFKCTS
T11 sequence (P34969 whole entry): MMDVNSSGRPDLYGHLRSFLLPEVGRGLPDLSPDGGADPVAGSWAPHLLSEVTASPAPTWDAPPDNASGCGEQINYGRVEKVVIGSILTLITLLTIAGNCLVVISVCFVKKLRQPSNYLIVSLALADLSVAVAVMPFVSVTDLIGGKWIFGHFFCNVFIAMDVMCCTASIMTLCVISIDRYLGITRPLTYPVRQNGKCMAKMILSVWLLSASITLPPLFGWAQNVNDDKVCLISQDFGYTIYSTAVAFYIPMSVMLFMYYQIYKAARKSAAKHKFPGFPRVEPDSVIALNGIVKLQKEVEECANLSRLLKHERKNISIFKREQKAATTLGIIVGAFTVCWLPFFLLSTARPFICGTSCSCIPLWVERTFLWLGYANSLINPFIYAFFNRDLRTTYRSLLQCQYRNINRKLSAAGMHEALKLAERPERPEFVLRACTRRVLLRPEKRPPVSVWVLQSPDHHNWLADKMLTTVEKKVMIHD
T5 sequence (P50406 whole entry): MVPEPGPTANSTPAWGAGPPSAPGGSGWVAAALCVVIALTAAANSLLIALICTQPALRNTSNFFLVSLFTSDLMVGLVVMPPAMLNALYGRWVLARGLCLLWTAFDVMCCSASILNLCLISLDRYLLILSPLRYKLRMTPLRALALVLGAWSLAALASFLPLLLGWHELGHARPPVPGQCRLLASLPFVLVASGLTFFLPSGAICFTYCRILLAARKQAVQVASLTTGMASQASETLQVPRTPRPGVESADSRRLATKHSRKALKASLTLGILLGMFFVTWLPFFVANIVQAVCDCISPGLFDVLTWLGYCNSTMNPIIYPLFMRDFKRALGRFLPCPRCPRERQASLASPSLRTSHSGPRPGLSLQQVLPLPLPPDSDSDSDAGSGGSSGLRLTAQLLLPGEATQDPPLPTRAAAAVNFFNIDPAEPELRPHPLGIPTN
T8 sequence (P28566 whole entry): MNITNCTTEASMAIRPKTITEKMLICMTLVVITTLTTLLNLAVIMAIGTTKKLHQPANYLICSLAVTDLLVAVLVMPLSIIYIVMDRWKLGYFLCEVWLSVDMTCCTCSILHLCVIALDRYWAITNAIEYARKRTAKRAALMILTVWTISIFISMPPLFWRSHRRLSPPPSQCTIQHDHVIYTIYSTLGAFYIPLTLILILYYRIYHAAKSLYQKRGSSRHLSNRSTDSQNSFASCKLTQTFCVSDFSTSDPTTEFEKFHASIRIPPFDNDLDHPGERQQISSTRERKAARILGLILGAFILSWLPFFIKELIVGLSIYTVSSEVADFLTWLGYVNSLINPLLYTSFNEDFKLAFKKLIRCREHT
T9 sequence (P28223 whole entry): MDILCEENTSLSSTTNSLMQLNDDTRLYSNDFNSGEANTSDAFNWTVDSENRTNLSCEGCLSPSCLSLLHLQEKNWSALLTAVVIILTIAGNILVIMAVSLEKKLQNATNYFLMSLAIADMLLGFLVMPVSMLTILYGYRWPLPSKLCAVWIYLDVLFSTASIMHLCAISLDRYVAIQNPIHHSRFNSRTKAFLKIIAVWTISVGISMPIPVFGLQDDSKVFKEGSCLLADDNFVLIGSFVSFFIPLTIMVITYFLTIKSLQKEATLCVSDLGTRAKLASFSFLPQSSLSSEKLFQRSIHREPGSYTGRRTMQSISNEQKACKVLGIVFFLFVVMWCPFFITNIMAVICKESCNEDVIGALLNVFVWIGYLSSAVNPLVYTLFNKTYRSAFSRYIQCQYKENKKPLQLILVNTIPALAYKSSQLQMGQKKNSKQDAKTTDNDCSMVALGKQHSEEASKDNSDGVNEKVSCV
T3 sequence (P28221 whole entry): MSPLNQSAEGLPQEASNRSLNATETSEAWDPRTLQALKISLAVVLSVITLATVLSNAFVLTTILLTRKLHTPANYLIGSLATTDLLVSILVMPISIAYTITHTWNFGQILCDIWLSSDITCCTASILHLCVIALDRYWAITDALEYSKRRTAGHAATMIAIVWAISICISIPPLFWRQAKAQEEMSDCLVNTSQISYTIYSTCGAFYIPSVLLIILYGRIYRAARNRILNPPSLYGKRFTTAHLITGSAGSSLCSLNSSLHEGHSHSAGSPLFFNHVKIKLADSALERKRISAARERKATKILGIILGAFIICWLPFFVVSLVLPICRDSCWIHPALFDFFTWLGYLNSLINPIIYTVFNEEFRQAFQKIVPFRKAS
5-hydroxytryptamine receptor 4, sequence (Q13639 whole entry): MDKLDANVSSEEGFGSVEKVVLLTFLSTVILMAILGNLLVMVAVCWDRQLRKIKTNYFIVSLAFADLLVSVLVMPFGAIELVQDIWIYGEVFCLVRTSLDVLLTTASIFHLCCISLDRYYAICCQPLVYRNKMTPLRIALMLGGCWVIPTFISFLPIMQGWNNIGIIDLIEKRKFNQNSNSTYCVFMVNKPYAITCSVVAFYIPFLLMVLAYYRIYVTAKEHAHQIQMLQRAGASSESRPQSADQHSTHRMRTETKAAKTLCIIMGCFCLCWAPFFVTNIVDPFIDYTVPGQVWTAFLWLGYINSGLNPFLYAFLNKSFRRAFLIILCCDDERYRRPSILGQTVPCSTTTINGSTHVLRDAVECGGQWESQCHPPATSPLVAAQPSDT

CCCCCCOc1ccc(C2=N[C@@H](CO)[C@H](C)S2)cc1 (relative stereo)
IC50 [1]: > 10 µM | Ki [2]: > 10 µM | IC50 [3]: > 10 µM | Ki [4]: > 10 µM | IC50 [5]: 1.9 µM | IC50 [6]: > 10 µM | Ki [7]: > 10 µM | Ki [8]: > 10 µM | Ki [9]: 4.3 µM | EC50 [10]: 0.18 µM | Ki [11]: 1.7 µM | IC50 [12]: > 10 µM | Ki [13]: > 10 µM | Ki [14]: 3.9 µM | Ki [15]: > 10 µM | Ki [16]: > 10 µM | inhibition [17]: 100%

CCCCOc1ccc(C2=N[C@@H](CO)[C@H](C)S2)cc1 (relative stereo)
IC50 [1]: > 10 µM | Ki [2]: > 10 µM | IC50 [3]: > 10 µM | Ki [4]: > 10 µM | IC50 [5]: 2.1 µM | IC50 [6]: > 10 µM | Ki [7]: 9.7 µM | Ki [8]: > 10 µM | Ki [9]: 7.5 µM | EC50 [10]: 0.029 µM | Ki [11]: 3.2 µM | IC50 [12]: > 10 µM | Ki [13]: > 10 µM | Ki [14]: 2.2 µM | Ki [15]: > 10 µM | Ki [16]: > 10 µM | inhibition [17]: 100%

CCC1(C)CC(=O)NC1=O (stereo not drawn) [ETHOSUXIMIDE]
ED50 (Mus musculus [18]): > 600 mg/kg

C[C@@H]1SC(c2ccccc2O)=N[C@@H]1CO [PULICATIN A]
Ki [19]: > 10 µM | IC50 [1]: 30 µM | Ki [20]: > 10 µM | Activity [21]: inactive | Ki [22]: > 10 µM | Ratio [23]: 50 to 140 | Ki [24]: > 10 µM | Ki [25]: > 10 µM | Ki [26]: > 10 µM | Ki [27]: > 10 µM | Ki [28]: > 10 µM | Ki [29]: > 10 µM

CCCC(CCC)C(=O)O [VALPROIC ACID]
ED50 (Mus musculus [30]): 310 mg/kg
